Columns and labels:
[1] = target: Trypanothione reductase (Trypanosoma cruzi, UniProt P28593); test: Tested for binding affinity against trypanothione reductase from Trypanosoma cruzi
Method in brief: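 Recombinant T. cruzi TR purified from glutathione reductase-deficient E. coli SG5 strain. Activity read as NADPH oxidation at 340 nm, 23 °C, in HEPES 100 mM pH 7.25 with EDTA 1 mM, NADPH 0.18 mM and TR 2.2 µg/mL. Velocities taken at five trypanothione levels (15-75 µM) and five inhibitor levels. Km(obs) fitted by Michaelis–Menten; Ki from weighted regression of Km(obs) against [I].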

[2] = system: Trypanosoma brucei; test: Tested in vitro for trypanocidal activity against KETRI 243 an uncloned clinical isolate of Trypanosoma brucei. rhodesiense; format: functional, organism-based
Method in brief: (§1)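 Bloodstream-form trypanosomes were grown in vitro in culture medium containing fetal bovine serum, which the paper notes contains polyamine oxidase. IC50 values in µM.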

[3] = system: Trypanosoma brucei; test: Tested in vitro for trypanocidal activity against KETRI 243-As-10-3 a pentamidine and melarsoprol resistant clone of Trypanosoma brucei. rhodesiense KETRI 243; format: functional, organism-based; method in brief: as §1
[4] = system: Trypanosoma brucei; test: Tested in vitro for trypanocidal activity against KETRI 269 an uncloned clinical isolate of Trypanosoma brucei. rhodesiense; format: functional, organism-based; method in brief: as §1
[5] = system: Trypanosoma brucei; test: Tested in vitro for trypanocidal activity against a drug sensitive strain of Trypanosoma brucei Lab 110 EATRO; format: functional, organism-based; method in brief: as §1

Sequence of Trypanothione reductase (P28593 whole entry): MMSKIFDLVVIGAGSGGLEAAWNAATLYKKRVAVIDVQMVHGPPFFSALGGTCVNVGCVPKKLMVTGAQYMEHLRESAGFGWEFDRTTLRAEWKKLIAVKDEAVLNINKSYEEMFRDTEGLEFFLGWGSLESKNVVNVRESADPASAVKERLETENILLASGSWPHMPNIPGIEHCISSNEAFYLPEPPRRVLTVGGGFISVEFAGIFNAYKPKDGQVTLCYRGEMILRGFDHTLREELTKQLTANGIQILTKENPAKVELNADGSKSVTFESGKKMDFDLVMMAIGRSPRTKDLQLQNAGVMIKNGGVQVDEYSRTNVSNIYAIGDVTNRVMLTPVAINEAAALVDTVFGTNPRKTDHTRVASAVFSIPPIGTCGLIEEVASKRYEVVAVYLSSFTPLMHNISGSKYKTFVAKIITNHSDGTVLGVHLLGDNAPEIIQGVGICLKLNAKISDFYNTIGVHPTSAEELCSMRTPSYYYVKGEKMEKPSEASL

Row | Compound | Ki [1] | IC50 [2] | IC50 [3] | IC50 [4] | IC50 [5]
1 | c1ccc(CCCN(CCCCN(CCCc2ccccc2)CCCN(CCCc2ccccc2)CCCc2ccccc2)CCCN(CCCc2ccccc2)CCCc2ccccc2)cc1 | 10300 nM | 35000 nM | 24000 nM | 30500 nM | 22000 nM
2 | NCCCN(CCCCN(CCCN)CCCc1ccccc1)CCCc1ccccc1 |  | 790 nM | 660 nM | 580 nM | 660 nM
3 | c1ccc(CCCNCCCCN(CCCNCCCc2ccccc2)CCCc2ccccc2)cc1 | 3500 nM | 360 nM | 460 nM | 540 nM | 220 nM
4 | c1ccc(CCCNCCCNCCCCNCCCN(CCCc2ccccc2)CCCc2ccccc2)cc1 | 3620 nM | 160 nM | 530 nM | 270 nM | 400 nM
5 | c1ccc(CCCNCCCN(CCCCN(CCCc2ccccc2)CCCN(CCCc2ccccc2)CCCc2ccccc2)CCCc2ccccc2)cc1 | 151 nM | 3350 nM | 5500 nM | 2200 nM | 3050 nM
6 | NCCCN(CCCCN(CCCNCCCc1ccccc1)CCCc1ccccc1)CCCc1ccccc1 | 1380 nM | 160 nM | 160 nM | 160 nM | 270 nM
7 | NCCCCN(CCCNCCCc1ccccc1)CCCc1ccccc1.NCCCN(CCCCNCCCc1ccccc1)CCCc1ccccc1 | 4670 nM | 530 nM | 570 nM | 380 nM | 310 nM
8 | NCCCNCCCCNCCCNCCCc1ccccc1 | 37600 nM |  |  |  | 
9 | NCCCCN(CCCN)CCCc1ccccc1 | 14100 nM |  |  |  | 
10 | c1ccc(CCCNCCCNCCCCNCCCNCCCc2ccccc2)cc1 | 12300 nM | 1500 nM | 2200 nM | 1800 nM | 810 nM
11 | c1ccc(CCCNCCCN(CCCCN(CCCNCCCc2ccccc2)CCCc2ccccc2)CCCc2ccccc2)cc1 | 614 nM | 140 nM | 150 nM | 160 nM | 120 nM

Reference: ChEMBL document CHEMBL1133793, “Polyamines with N-(3-phenylpropyl) substituents are effective competitive inhibitors of trypanothione reductase and trypanocidal agents” (Bioorg Med Chem Lett, 2001)
